Laboratory results: ChEMBL document CHEMBL1153585, “Evaluation of in vivo wound-healing potential of 2-[4-(2,4-dimethoxy-benzoyl)-phenoxy]-1-[4-(3-piperidin-4-yl-propyl)-piperidin-1-yl]-ethanone derivatives” (2009)
Calls of active or inactive are those of the source. The rule behind the calls is not given here.

What was measured:
Rattus norvegicus [1] = test: Wound healing activity in po dosed Swiss albino rat incision wound model assessed as skin breaking strength after 10 days; type: functional
Rattus norvegicus [2] = test: Wound healing activity in po dosed Swiss albino rat dead space wound model assessed as wet weight of granulation tissue per 100 gm after 24 hrs; type: functional
Method in brief: (§1)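 Oral dosing by feeding tube of a 4 mg/mL suspension in 1% (w/v) Tween-80, prepared fresh. Ten groups of four animals: untreated control, a 0.2% (w/w) nitrofurazone ointment reference, and eight test groups. Granulation tissue was weighed wet and dry, and its breaking strength was measured. Values are mean ± SE of 4 animals, analysed by one-way ANOVA with Tukey's test against control.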

Rattus norvegicus [3] = test: Wound healing activity in po dosed Swiss albino rat dead space wound model assessed as dry weight of granulation tissue per 100 gm after 24 hrs; type: functional; method in brief: as §1
Rattus norvegicus [4] = test: Wound healing activity in po dosed Swiss albino rat dead space wound model assessed as skin breaking strength after 10 days; type: functional; method in brief: as §1
Rattus norvegicus [5] = test: Wound healing activity in po dosed Swiss albino rat incision wound model assessed as increase in dry weight of granulation tissue after 24 hrs; type: functional, organism-based
Rattus norvegicus [6] = test: Wound healing activity in po dosed Swiss albino rat dead space wound model assessed as granuloma epithelialization and collagenation; type: functional, organism-based
Rattus norvegicus [7] = test: Wound healing activity in po dosed Swiss albino rat incision wound model assessed as increase in wet weight of granulation tissue after 24 hrs; type: functional, organism-based

| Structure (SMILES) | Activity (Rattus norvegicus [1]) [g] | Activity (Rattus norvegicus [2]) [mg] | Activity (Rattus norvegicus [3]) [mg] | Activity (Rattus norvegicus [4]) [g] | Activity (Rattus norvegicus [5]) | Activity (Rattus norvegicus [6]) | Activity (Rattus norvegicus [7]) |
| --- | --- | --- | --- | --- | --- | --- | --- |
| NC(=O)N/N=C/c1ccc([N+](=O)[O-])o1 [NITROFURAZONE] | 875 |  |  |  |  |  |  |
| COc1ccc(C(=O)c2ccc(OCC(=O)N3CCC(CCCC4CCN(C(=O)Nc5ccc(F)cc5)CC4)CC3)cc2)c(OC)c1 | 552.06 | 91.31 | 17.8 | 451.6 |  |  |  |
| COc1ccc(C(=O)c2ccc(OCC(=O)N3CCC(CCCC4CCN(C(=S)Nc5ccc(F)cc5)CC4)CC3)cc2)c(OC)c1 | 760.88 | 122.94 | 26.27 | 645.69 | Active | Active | Active |
| COc1ccc(C(=O)c2ccc(OCC(=O)N3CCC(CCCC4CCN(C(=O)Nc5ccccc5Cl)CC4)CC3)cc2)c(OC)c1 | 605.49 | 104.85 | 21.01 | 541.82 |  | Active |  |
| COc1ccc(C(=O)c2ccc(OCC(=O)N3CCC(CCCC4CCN(C(=O)Nc5ccc(Cl)cc5Cl)CC4)CC3)cc2)c(OC)c1 | 445.12 | 79 | 17.81 | 361.6 |  |  |  |
| COc1ccc(NC(=O)N2CCC(CCCC3CCN(C(=O)COc4ccc(C(=O)c5ccc(OC)cc5OC)cc4)CC3)CC2)cc1 | 503.89 | 112.48 | 21.59 | 414.19 |  |  |  |
| COc1ccc(C(=O)c2ccc(OCC(=O)N3CCC(CCCC4CCN(C(=S)Nc5ccc(Cl)cc5Cl)CC4)CC3)cc2)c(OC)c1 | 612.5 | 88.02 | 21.02 | 619.15 |  |  |  |
| COc1ccc(C(=O)c2ccc(OCC(=O)N3CCC(CCCC4CCN(C(=S)Nc5ccccc5Cl)CC4)CC3)cc2)c(OC)c1 | 748.38 | 134.79 | 26.04 | 623.25 | Active | Active | Active |
| COc1ccc(NC(=S)N2CCC(CCCC3CCN(C(=O)COc4ccc(C(=O)c5ccc(OC)cc5OC)cc4)CC3)CC2)cc1 | 675 | 80.54 | 12.36 | 355.42 |  |  |  |
